The source made the active and inactive calls. The calls are words filed in the database; no cut-off is given here.
Tests used:
A2780 [1] = assay: Induction of apoptosis in human A2780 cells assessed as necrotic cells at 30 uM after 24 hrs by annexin V/propidium iodide staining-based FACS analysis (reference value: 1.78%); format: functional
A2780 [2] = assay: Induction of apoptosis in human A2780 cells assessed as vital cells at 30 uM after 24 hrs by annexin V/propidium iodide staining-based FACS analysis (reference value: 82.15%); format: functional
A2780 [3] = assay: Induction of apoptosis in human A2780 cells assessed as secondary necrotic cells at 30 uM after 24 hrs by annexin V/propidium iodide staining-based FACS analysis (reference value: 9.71%); format: functional
A2780 [4] = assay: Induction of apoptosis in human A2780 cells assessed as necrotic cells at 30 uM after 24 hrs by annexin V/propidium iodide staining-based FACS analysis (reference value: 6.37%); format: functional
A2780 [5] = assay: Cytotoxicity against human A2780 cells after 96 hrs by SRB assay; format: functional, cell-based; details: A2780, 96 h
A549 = assay: Cytotoxicity against human A549 cells after 96 hrs by SRB assay; format: functional, cell-based; details: A549, 96 h
NIH3T3 = assay: Cytotoxicity against mouse NIH/3T3 cells after 96 hrs by SRB assay; format: ADME, cell-based; details: NIH3T3, 96 h
MCF7 = assay: Cytotoxicity against human MCF7 cells after 96 hrs by SRB assay; format: functional, cell-based; details: MCF7, 96 h
[6] = Cytotoxicity against human 518A2 cells after 96 hrs by SRB assay; format: functional, cell-based; details: 518A2, 96 h
8505C = assay: cells; format: functional, cell-based; details: Homo sapiens, 96 h
HT-29 = assay: Cytotoxicity against human HT-29 cells after 96 hrs by SRB assay; format: functional, cell-based; details: HT-29, 96 h
A2780 [7] = assay: Cell cycle arrest in human A2780 cells at 30 uM by propidium iodide staining-based FACS analysis; format: functional
A2780 [8] = assay: Cell cycle arrest in human A2780 cells assessed as accumulation at S phase at 30 uM by propidium iodide staining-based FACS analysis (reference value: 32.439 %); format: functional
A2780 [9] = assay: Cell cycle arrest in human A2780 cells assessed as accumulation at G1 phase at 30 uM by propidium iodide staining-based FACS analysis (reference value: 51.839 %); format: functional
A2780 [10] = assay: Cell cycle arrest in human A2780 cells assessed as accumulation at G2 phase at 30 uM by propidium iodide staining-based FACS analysis (reference value: 15.721 %); format: functional
A2780 [11] = assay: Induction of apoptosis in human A2780 cells at 30 uM after 24 hrs by annexin V/propidium iodide staining-based FACS analysis; format: functional
A2780 [12] = assay: Induction of apoptosis in human A2780 cells assessed as DNA ladder formation at 30 uM after 24 hrs by electrophoresis; format: functional, cell-based
How it was run: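 A2780 cells were exposed to 30 µM compound for 24 h. Floating (dead) cells were collected and washed with PBS, and DNA fragmentation was examined by gel laddering alongside an untreated control.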

SMILES	Activity (A2780 [1]) [%]	Activity (A2780 [2]) [%]	Activity (A2780 [3]) [%]	Activity (A2780 [4]) [%]	IC50 (A2780 [5]) [µM]	IC50 (A549) [µM]	IC50 (NIH3T3) [µM]	IC50 (MCF7) [µM]	IC50 [6] [µM]	IC50 (8505C) [µM]	IC50 (HT-29) [µM]	Activity (A2780 [7])	Activity (A2780 [8]) [%]	Activity (A2780 [9]) [%]	Activity (A2780 [10]) [%]	Activity (A2780 [11]) [%]	Activity (A2780 [12])
CC1(C)CC[C@]2(C(=O)OCc3ccccc3)CC[C@]3(C)[C@H](C(=O)C[C@@H]4[C@@]5(C)CC[C@H](O)C(C)(C)[C@@H]5CC[C@]43C)[C@@H]2C1	0.62	74.47	11.08	13.82													
COC(=O)[C@]12CCC(C)(C)C[C@H]1C1=CC[C@@H]3[C@@]4(C)C[C@@H](OC(C)=O)[C@H](OC(C)=O)C(C)(C)[C@@H]4CC[C@@]3(C)[C@]1(C)CC2					6.8	7.8	30.5	> 30	8.6	13.3	26.3						
COC(=O)[C@]12CC[C@@H](C)[C@H](C)[C@H]1C1=CC[C@@H]3[C@@]4(C)CC[C@H](O)C(C)(C)[C@@H]4CC[C@@]3(C)[C@]1(C)CC2 [METHYL URSOLATE]					15.3	20.2		22.2	17.7	20.6	25.4						
CC(=O)O[C@H]1CC[C@]2(C)[C@H]3C[C@H](O)[C@]45OC(=O)[C@@]6(CCC(C)(C)C[C@H]64)CC[C@@]5(C)[C@]3(C)CC[C@H]2C1(C)C	1.54	74.74	11.89	11.84	63.2	> 90	85.7	> 90	> 90	> 90	> 90	inactive	32.261	51.879	15.86		
COC(=O)[C@]12CCC(C)(C)C[C@H]1C1=CC(=O)[C@@H]3[C@@]4(C)CC[C@H](O)C(C)(C)[C@@H]4CC[C@@]3(C)[C@]1(C)CC2	3.11	33.08	29.68	34.13	6.6	15.1	24.8	21.3	15.6	13	18.5					>50	Active
COC(=O)[C@]12CCC(C)(C)C[C@H]1C1=CC(=O)[C@@H]3[C@@]4(C)CC[C@H](OC(C)=O)C(C)(C)[C@@H]4CC[C@@]3(C)[C@]1(C)CC2	1.4	72.75	12.57	13.28	40	66.1	33.6		24.1	16.2	29.4		25.334	56.831	17.835		
COC(=O)[C@]12CCC(C)(C)C[C@H]1C1=C(O)C(=O)[C@@H]3[C@@]4(C)CC[C@H](O)C(C)(C)[C@@H]4CC[C@@]3(C)[C@]1(C)CC2	6.65	25.72	19.74	48.08	17.5	25.6	25.8	25.8	21.2	23.3	15.3		21.594	59.438	18.968	>50	
CC1(C)CC[C@@]23CC[C@]4(C)[C@@](OC2=O)([C@@H]3C1)[C@@H](Cl)C[C@@H]1[C@@]2(C)C[C@@H](O)[C@H](O)C(C)(C)[C@@H]2CC[C@]14C					34.2	33.1	> 90			18	510						
CN[C@@H]1C[C@H]2O[C@@](C)([C@@H]1OC)n1c3ccccc3c3c4c(c5c6ccccc6n2c5c31)C(=O)NC4 [STAUROSPORINE]								0.4									
CC1(C)CC[C@@]23CC[C@]4(C)[C@@](OC2=O)([C@@H]3C1)[C@@H](I)C[C@@H]1[C@@]2(C)C[C@@H](O)[C@H](O)C(C)(C)[C@@H]2CC[C@]14C					31.5	34.4	80.2			72.1	> 90						
CC1(C)CC[C@]2(C(=O)OCc3ccccc3)CC[C@]3(C)C(=CC[C@@H]4[C@@]5(C)CC[C@H](O)C(C)(C)[C@@H]5CC[C@]43C)[C@@H]2C1					23	28	22.4	15.8	28	29.1	28.7						
CC1(C)CC[C@@]23CC[C@]4(C)[C@@](OC2=O)([C@@H]3C1)[C@@H](O)C[C@@H]1[C@@]2(C)C[C@@H](O)[C@H](O)C(C)(C)[C@@H]2CC[C@]14C					39.9	> 90	22.1	> 90	78.4	> 90	92.8						
CC1(C)CC[C@]2(C(=O)O)CC[C@]3(C)C(=CC[C@@H]4[C@@]5(C)C[C@@H](O)[C@H](O)C(C)(C)[C@@H]5CC[C@]43C)[C@@H]2C1 [MASLINIC ACID]							21.4	16.6									
COC(=O)[C@]12CCC(C)(C)C[C@H]1C1=CC[C@@H]3[C@@]4(C)CC[C@H](OC(C)=O)C(C)(C)[C@@H]4CC[C@@]3(C)[C@]1(C)CC2	2.41	72.47	9.43	15.68	8.6	26.1	34.3	16.7	34.1	20.5	26.7	inactive	28.805	55.294	15.901		
CC1(C)CC[C@]2(C(=O)O)CC[C@]3(C)C(=CC[C@@H]4[C@@]5(C)CC[C@H](O)C(C)(C)[C@@H]5CC[C@]43C)[C@@H]2C1 [OLEANOLIC_ACID]					14	72.3	76.4	> 60	> 60	> 60	38.8						
CC1(C)CC[C@@]23CC[C@]4(C)[C@@](OC2=O)([C@@H]3C1)[C@@H](Br)C[C@@H]1[C@@]2(C)C[C@@H](O)[C@H](O)C(C)(C)[C@@H]2CC[C@]14C					25.9	29.1	43.1			36.5	> 90						
COC(=O)[C@]12CCC(C)(C)C[C@H]1C1=CC[C@@H]3[C@@]4(C)C[C@@H](O)[C@H](O)C(C)(C)[C@@H]4CC[C@@]3(C)[C@]1(C)CC2 [MASLINIC ACID METHYL ESTER]					17.8												
COC(=O)[C@]12CCC(C)(C)C[C@H]1[C@H]1C(=O)C[C@@H]3[C@@]4(C)C[C@@H](OC(C)=O)[C@H](OC(C)=O)C(C)(C)[C@@H]4CC[C@@]3(C)[C@]1(C)CC2					11.6	14.1	31.7	23.8	9.6	10.3	17.6						

From ChEMBL document CHEMBL3108738, “The chemical and biological potential of C ring modified triterpenoids” (Eur J Med Chem, 2014)
